The source made the active and inactive calls. The rule behind the calls is not given here.
How the values were obtained:
[1] = test system: HCT-116; assay: Coadjutant activity against multidrug resistance in human HCT-116 cells assessed as potentiation of cisplatin-induced cell growth inhibition at 4 uM incubated for 72 hrs in presence of 0.1 to 100 uM cisplatin by SiR-DNA/CellTox Green Dye based fluorescence analysis; assay type: functional
How it was run: (§1)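 Cisplatin co-treatment, 72 h imaging growth assay (SiR-DNA nuclei minus CellTox Green dead cells, 500 cells/well, phenol-red-free medium). Combinations: inhibitor fixed with cisplatin 0.1–100 µM, or cisplatin fixed at 0.25 µM with inhibitor 0.25–4 µM. Three technical replicates, mean ± SD; two-tailed t-test.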

[2] = biological target: T1, ATP-dependent translocase ABCB1 (Homo sapiens, UniProt P08183); assay: Inhibition of P-gp in human HCT-15 cells assessed as increase in green fluorescence intensity at 1 to 10 uM incubated for 15 mins followed by incubation with EFFLUX-ID Green Detection Reagent and Hoeschst-33342 dye and measured after 30 mins by fluorescence analysis; assay type: cell-based; conditions: hct-15, 0.25 h, dose 1-10 µM
How it was run: (§2)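 5000 cells/well in phenol-red-free medium plated 24 h before; compounds 0.1, 1, 10 µM for 15 min, then EFLUXX-ID Green reagent (1:200) plus Hoechst-33342 1 µg/mL, 30 min 37 °C. Widefield imaging; median green intensity from 250 cells per well normalized to untreated wells. Mean ± SD of three wells; one-tailed t-test.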

[3] = test system: SK-HEP1; assay: Cytotoxicity against human SK-HEP1 cells assessed as inhibition of cell growth at 4 uM incubated for 72 hrs by SiR-DNA/CellTox Green Dye based fluorescence analysis; assay type: toxicity; conditions: sk-hep1, 72 h
How it was run: (§3)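 Single-agent control at 4 µM, no anticancer drug. 500 cells/well with SiR-DNA and CellTox Green; imaged at addition and 72 h. Live count = total nuclei minus dead cells, expressed as percent growth. Three technical replicates.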

[4] = test system: A498; assay: Coadjutant activity against multidrug resistance in human A498 cells assessed as potentiation of vincristine-induced cell growth inhibition at 0.25 to 4 uM incubated for 72 hrs in presence of 0.2 uM vincristine by SiR-DNA/CellTox Green Dye based fluorescence analysis; assay type: functional; conditions: dose 0.25-4 µM
How it was run: (§4)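 Growth by live-cell imaging: 500 cells/well plated with SiR-DNA and CellTox Green dye; serial dilutions in phenol-red-free complete medium added next day. Imaged at addition and at 72 h. Live cells = SiR-DNA nuclei minus CellTox-positive dead cells; percentage growth calculated. Three technical replicates; two-tailed t-test. Inhibitor paired with anticancer drug at fixed or scaled levels.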

[5] = test system: A704; assay: Coadjutant activity against multidrug resistance in human A704 cells assessed as potentiation of vincristine-induced cell growth inhibition by measuring cell growth at 4 uM incubated for 72 hrs in presence of 0.02 to 20 uM vincristine by SiR-DNA/CellTox Green Dye based fluorescence analysis; assay type: functional; set-up: scale not given: the % may be the effect or the level left; how it was run: as §4
[6] = test system: A498; assay: Coadjutant activity against multidrug resistance in human A498 cells assessed as potentiation of etoposide-induced cell growth inhibition at 4 uM incubated for 72 hrs in presence of 0.04 to 40 uM etoposide by SiR-DNA/CellTox Green Dye based fluorescence analysis; assay type: functional; how it was run: as §4
[7] = test system: HT-29; assay: Coadjutant activity against multidrug resistance in human HT-29 cells assessed as potentiation of vincristine-induced cell growth inhibition at 4 uM incubated for 72 hrs in presence of 0.02 to 20 uM vincristine by SiR-DNA/CellTox Green Dye based fluorescence analysis; assay type: functional; how it was run: as §4
[8] = test system: HT-29; assay: Cytotoxicity against human HT-29 cells assessed as inhibition of cell growth at 4 uM incubated for 72 hrs by SiR-DNA/CellTox Green Dye based fluorescence analysis; assay type: toxicity; conditions: ht-29, 72 h; how it was run: as §3
[9] = test system: HuP-T3; assay: Coadjutant activity against multidrug resistance in human Hup-T3 cells assessed as potentiation of cisplatin-induced cell growth inhibition at 4 uM incubated for 72 hrs in presence of 0.1 to 100 uM cisplatin by SiR-DNA/CellTox Green Dye based fluorescence analysis; assay type: functional; how it was run: as §1
[10] = test system: HCT-116 (Homo sapiens); assay: Coadjutant activity against multidrug resistance in human HCT-116 cells assessed as potentiation of cisplatin-induced cell growth inhibition at 0.25 to 4 uM incubated for 72 hrs in presence of 0.25 uM cisplatin by SiR-DNA/CellTox Green Dye based fluorescence analysis; conditions: dose 0.25-4 µM
[11] = test system: A704; assay: Coadjutant activity against multidrug resistance in human A704 cells assessed as potentiation of vincristine-induced cell growth inhibition at 0.25 to 4 uM incubated for 72 hrs in presence of 0.2 uM vincristine by SiR-DNA/CellTox Green Dye based fluorescence analysis; assay type: functional; conditions: dose 0.25-4 µM; how it was run: as §4
[12] = test system: HT-29; assay: Coadjutant activity against multidrug resistance in human HT-29 cells assessed as potentiation of cisplatin-induced cell growth inhibition at 4 uM incubated for 72 hrs in presence of 0.1 to 100 uM cisplatin by SiR-DNA/CellTox Green Dye based fluorescence analysis; assay type: functional; how it was run: as §1
[13] = Cytotoxicity against human A498 cells assessed as inhibition of cell growth at 4 uM incubated for 72 hrs by SiR-DNA/CellTox Green Dye based fluorescence analysis relative to control; assay type: toxicity; how it was run: as §3
[14] = test system: A498; assay: Coadjutant activity against multidrug resistance in human A498 cells assessed as potentiation of vincristine-induced cell growth inhibition by measuring cell growth at 4 uM incubated for 72 hrs in presence of 0.02 to 20 uM vincristine by SiR-DNA/CellTox Green Dye based fluorescence analysis; assay type: functional; set-up: scale not given: the % may be the effect or the level left; how it was run: as §4
[15] = test system: HuP-T3; assay: Cytotoxicity against human Hup-T3 cells assessed as inhibition of cell growth at 4 uM incubated for 72 hrs by SiR-DNA/CellTox Green Dye based fluorescence analysis; assay type: toxicity; conditions: hup-t3, 72 h; how it was run: as §3
[16] = biological target: T1, ATP-dependent translocase ABCB1; assay: Inhibition of P-gp in human HT1197 cells assessed as increase in green fluorescence intensity at 0.1 to 10 uM incubated for 15 mins followed by incubation with EFFLUX-ID Green Detection Reagent and Hoeschst-33342 dye and measured after 30 mins by fluorescence analysis; assay type: cell-based; conditions: ht1197, 0.25 h, dose 0.1-10 µM; how it was run: as §2
[17] = biological target: T1, ATP-dependent translocase ABCB1; assay: Inhibition of P-gp in human A498 cells assessed as increase in green fluorescence intensity at 0.1 to 10 uM incubated for 15 mins followed by incubation with EFFLUX-ID Green Detection Reagent and Hoeschst-33342 dye and measured after 30 mins by fluorescence analysis; assay type: cell-based; conditions: a498, 0.25 h, dose 0.1-10 µM; how it was run: as §2
[18] = test system: U-87 MG; assay: Coadjutant activity against multidrug resistance in human U-87 MG cells assessed as potentiation of vincristine-induced cell growth inhibition at 0.25 to 4 uM incubated for 72 hrs in presence of 0.2 uM vincristine by SiR-DNA/CellTox Green Dye based fluorescence analysis; assay type: functional; conditions: U-87MG ATCC, dose 0.25-4 µM; how it was run: as §4
[19] = test system: MeWo; assay: Coadjutant activity against multidrug resistance in human MeWo cells assessed as potentiation of vincristine-induced cell growth inhibition at 4 uM incubated for 72 hrs in presence of 0.02 to 20 uM vincristine by SiR-DNA/CellTox Green Dye based fluorescence analysis; assay type: functional; how it was run: as §4
[20] = test system: HuP-T3; assay: Coadjutant activity against multidrug resistance in human Hup-T3 cells assessed as potentiation of vincristine-induced cell growth inhibition by measuring cell growth at 4 uM incubated for 72 hrs in presence of 0.02 to 20 uM vincristine by SiR-DNA/CellTox Green Dye based fluorescence analysis; assay type: functional; set-up: scale not given: the % may be the effect or the level left; how it was run: as §4

T1 sequence (P08183 whole entry): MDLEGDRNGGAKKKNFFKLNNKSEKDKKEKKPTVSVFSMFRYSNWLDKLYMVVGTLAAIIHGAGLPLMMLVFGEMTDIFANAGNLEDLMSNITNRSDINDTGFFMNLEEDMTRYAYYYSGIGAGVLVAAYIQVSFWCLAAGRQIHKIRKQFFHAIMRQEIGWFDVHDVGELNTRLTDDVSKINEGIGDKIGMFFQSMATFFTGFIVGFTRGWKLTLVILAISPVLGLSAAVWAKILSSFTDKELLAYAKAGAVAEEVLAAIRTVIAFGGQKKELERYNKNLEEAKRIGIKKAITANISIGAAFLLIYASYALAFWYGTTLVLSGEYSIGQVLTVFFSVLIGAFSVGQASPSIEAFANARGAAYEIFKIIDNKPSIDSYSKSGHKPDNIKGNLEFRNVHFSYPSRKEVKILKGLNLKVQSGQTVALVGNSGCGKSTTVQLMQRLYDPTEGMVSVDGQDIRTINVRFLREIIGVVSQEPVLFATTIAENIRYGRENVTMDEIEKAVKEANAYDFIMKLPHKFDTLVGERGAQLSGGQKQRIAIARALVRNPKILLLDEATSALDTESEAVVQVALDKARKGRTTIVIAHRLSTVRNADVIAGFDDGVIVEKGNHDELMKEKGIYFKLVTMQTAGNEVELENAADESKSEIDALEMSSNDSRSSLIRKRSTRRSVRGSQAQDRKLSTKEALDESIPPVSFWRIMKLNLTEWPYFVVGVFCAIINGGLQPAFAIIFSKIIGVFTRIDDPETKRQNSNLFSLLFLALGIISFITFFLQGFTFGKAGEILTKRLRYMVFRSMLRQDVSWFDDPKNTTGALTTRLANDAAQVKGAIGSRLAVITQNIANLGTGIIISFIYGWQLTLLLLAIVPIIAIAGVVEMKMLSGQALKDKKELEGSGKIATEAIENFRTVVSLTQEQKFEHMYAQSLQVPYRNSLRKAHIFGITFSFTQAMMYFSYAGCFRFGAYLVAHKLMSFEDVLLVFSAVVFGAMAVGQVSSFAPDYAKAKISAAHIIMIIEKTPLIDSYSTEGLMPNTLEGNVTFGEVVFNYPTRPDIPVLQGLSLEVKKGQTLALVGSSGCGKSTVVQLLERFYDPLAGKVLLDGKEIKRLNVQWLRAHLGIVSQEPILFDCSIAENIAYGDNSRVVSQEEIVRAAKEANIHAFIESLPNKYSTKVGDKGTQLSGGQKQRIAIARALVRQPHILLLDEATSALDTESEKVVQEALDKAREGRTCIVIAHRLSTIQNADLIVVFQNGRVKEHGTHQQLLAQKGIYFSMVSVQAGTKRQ

O=C(Nc1ccccc1)c1ccccc1OCc1nc2cc3cccnc3cc2nc1COc1ccccc1C(=O)Nc1ccccc1
Activity [1]: inactive | inhibition (INH) [2]: Active | Activity [3]: Non-Toxic | Activity [4]: Active | Activity [5]: 50% | Activity [6]: Active | Activity [7]: Active | Activity [8]: Non-Toxic | Activity [9]: inactive | Activity [10]: inactive | Activity [11]: Active | Activity [12]: inactive | inhibition at 72 h, 4 µM [13]: 20% | Activity [14]: 50% | Activity [15]: Non-Toxic | inhibition (INH) [16]: Not Active | inhibition (INH) [17]: Not Active | Activity [18]: Active | Activity [19]: Active | Activity [20]: 50%

From ChEMBL document CHEMBL5608187, “Discovery of pyridoquinoxaline-based new P-gp inhibitors as coadjutant against Multi Drug Resistance in cancer” (Eur J Med Chem, 2024)
